# Rows were chosen to be rich in hits. Some 4.1% of all compounds tested hit in one or more screens of this group.
# hERG rescue – hERG rescue from dofetilide block, primary screen, cell-based, CHO-hERG, FluxOR thallium flux, dofetilide IC70. dofetilide IC70 present. hit rate 0.51% among 310,000. AID 1511, 2009. activation (rescue from dofetilide block), less the hit threshold, % at 10 µM;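 active = activation above the mean of controls blocked by dofetilide plus 5 SD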;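 also: thallium influx through hERG after potassium depolarization seen as dye fluorescence rise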
# KCNQ1 inh – inhibitors of human KCNQ1 channel, primary screen, cell-based, thallium flux, high-throughput. AID 2642, 2010. hit rate 1.3% among 310,000. CHO-K1 KCNQ1, FluxOR thallium flux fluorescence; active compounds read high. Potassium voltage-gated channel subfamily KQT member 1 (Homo sapiens), P51787. B-score at 10 µM;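 active = compounds whose thallium flux B-score, printed positive for inhibition, exceeds three library SD while starting fluorescence stays within three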;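 also: channel opened by potassium depolarization with thallium stimulus after 20 min compound exposure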
# KCNK3 inh – human KCNK3 channel inhibitors, primary screen, CHO cells, FluxOR thallium flux, B-score; FluxOR fluorescence; active compounds read low; hit rate 0.84% among 340,000; B-score at 10 µM; Potassium channel subfamily K member 3 (Homo sapiens), O14649;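 active = B-score under library mean minus 4 SD, starting fluorescence ratio at most library mean plus 5 SD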;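 also: more negative B-score means stronger inhibition of thallium flux through KCNK3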
# KCNQ1 pot – potentiators or activators of KCNQ1 channel, primary screen, cell-based, thallium flux, high-throughput | CHO-K1 KCNQ1, thallium flux FluxOR fluorescence; active compounds read high | B-score at 10 µM | hit rate 0.35% among 310,000 | AID 2648, 2010;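 active = fluorescence ratio B-score, a plate-corrected score, at least three library SD, with initial intensity B-score within 5 SD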
#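 System: Stable KCNQ1 CHO-K1 line | Incubation: 90 min dye loading and 20 min compound exposure, both at room temperature | Measure: Ratio B score | Medium: Assay buffer for compound exposure, DMSO matched across wells | Compound dosing: Single-concentration screen | Probe or stimulus: K+/Tl+ depolarizing stimulus | Measured by: Kinetic FluxOR fluorescence, 10 s baseline plus 110 s post-stimulus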
# Cl transport mod – KCC2 cotransporter modulators, thallium flux, primary screen, cell-based, HEK293 KCC2, FluoZin-2 fluorescence, MLSMR; KCC2 cells, thallium flux FluoZin-2 fluorescence; B-score of Tl+ flux slope (higher = more flux/activation; lower = inhibition) at 10 µM; hit rate 2.2% among 190,000; AID 1456, 2008;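 active = thallium flux slope and its plate-corrected score both differing from the plate sample mean at a set confidence after two filtering rounds, in either direction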;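 also: slope of fluorescence scaled to starting intensity during 10 to 20 s after thallium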
# KCNK9 block – KCNK9 potassium channel inhibitors, primary screen, HEK293 cells, thallium flux. AID 488922, 2010. Potassium channel subfamily K member 9 (Homo sapiens), Q9NPC2. B-score at 10 µM. FluxOR thallium flux fluorescence; active compounds read low. hit rate 1.2% among 310,000;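 active = ratio B-score over 3 SD below the library mean, with starting fluorescence within 5 SD of its mean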;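 also: negative B-score means less thallium flux so channel inhibition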
# Starred values were filed as active, the others as inactive; i = inactive; · = no result given.
SMILES,hERG rescue,KCNQ1 inh,KCNK3 inh,KCNQ1 pot,Cl transport mod,KCNK9 block
Cc1cccn2c(=O)nc(SCC(=O)NCc3ccc(F)cc3)nc12,-11,i,i,i,·,i
O=S(=O)(c1ccc(SCc2ccccc2)nc1)N1CCCCC1,·,·,i,·,·,·
COC(=O)C1=C(C(=O)OC)[C@@H]2N(C)c3ccccc3[C@@]23C[C@@H](C(=O)OC)N(C(=O)c2ccc(Br)cc2)C3=N1,-8,i,i,30*,-0.93,i
CC(C)(C)c1nnc(NC(=O)c2cc(-c3ccccc3)nc3ccccc23)s1,-17,6*,i,i,-0.43,i
O=c1c2c(-c3cccs3)csc2[nH]c(=S)n1-c1ccccc1,-8,i,i,i,2.4,i
Cc1ccc(/C=N/Nc2nc(Cl)c(Cl)cc2Cl)s1,-2,i,i,i,7.6*,i
CC(=O)/C(=C/N(C)C)C(=O)Nc1ccc(Cl)cc1Cl,-7,10*,i,i,-0.34,i
N#CCC(=O)N/N=C\c1cc(Br)ccc1OC/C=C/c1ccccc1,-8,i,i,i,·,i
CCC(c1nnnn1C(C)(C)C)N(Cc1cccs1)Cc1cc2cc(C)c(C)cc2n2nnnc12 (stereo not given),-2,i,·,i,-1.3,-14*
OCCN1CCN(c2ncnc3c2c(-c2ccccc2)cn3-c2ccc(F)cc2)CC1,-10,i,i,i,-0.61,i
O=C(Nc1ncc([N+](=O)[O-])s1)c1cccc([N+](=O)[O-])c1,-25,8*,i,i,·,i
CCc1ccccc1NC(=O)c1cc([N+](=O)[O-])ccc1N1CCOCC1,-5,i,i,i,·,i
COc1ccc(-c2oc3cccnc3c2C#CC2(O)CCCCC2)cc1,-5,6*,i,i,·,i
Cc1nc(/N=C\c2ccc(N(C)C)cc2)sc1C,-4,i,i,i,·,i
Cc1cc(C)n2nc(C(=O)OCC(=O)NCc3ccccc3)nc2n1,·,·,i,·,·,·
O=[N+]([O-])c1cccc(/C=C/C=N/Nc2nc(N3CCCCC3)nc(N3CCCCC3)n2)c1,1,6*,i,i,·,i
O=C(c1ccco1)N1CCN(Cc2cc(=O)c(OCc3ccc(F)cc3)co2)CC1,-10,i,i,i,·,i
CC12CCC(C(=O)NCc3ccc4c(c3)OCO4)(CC1=O)C2(C)C (stereo not given),5.3*,i,i,i,·,i
CC(=O)Oc1c(-c2ccc(Br)o2)oc2ccccc2c1=O,40*,i,i,113*,·,i
COc1ccccc1NC(=O)/C(=C\c1cccnc1)NC(=O)c1ccc(C)cc1,-5,i,i,i,·,i
COc1cc(/C=N/Nc2ccc(Cl)c(C(=O)O)c2)ccc1OC(=O)c1ccccc1F,-14,i,i,i,·,i
COCCNC(=S)Nc1cc2oc3ccccc3c2cc1OC,-13,i,i,i,·,i
CCOc1cccc(=O)c2c(C)n(-c3ccc(C(=O)O)cc3)c(C)c12,4.8*,i,i,i,·,i
COc1ccc(CC(=O)NC2CC2)cc1OC,-5,i,i,i,·,i
NCCSc1c(-c2ccc(Cl)cc2)[nH]c2ccccc12,-22,i,i,i,-1.3,-7.3*
SMILES,hERG rescue,KCNQ1 inh,KCNK3 inh,KCNQ1 pot,Cl transport mod,KCNK9 block
COc1ccc2sc(C)[n+](C)c2c1,4.6*,i,i,i,1.9,i
CN(Cc1ccccc1)C(=O)c1cccc(NC(=O)Cc2ccc(NC(=O)C3CCCN(C(=O)C4CCCC4)C3)cc2)c1 (stereo not given),·,·,i,·,·,·
C=CC[n+]1c(/C=C/c2ccc(OC(C)=O)c(OC)c2)ccc2ccccc21,-7,i,i,12*,·,i
Fc1ccc(/C=N/NC(=S)Nc2cccnc2)cc1,-8,i,i,i,1.6,i
N#CC1C=Cc2ccccc2N1C(=O)c1ccccc1 (stereo not given),-4,i,i,i,-0.7,-7.3*
O=C(Cn1ccc2ccccc2c1=O)N1CCN(c2cccc(Cl)c2)CC1,-6,i,i,i,-1.2,i
Nc1ncnc(Nc2ccccc2Oc2ccccc2)n1,·,·,i,·,·,·
O=C(OCc1cccc(C(F)(F)F)c1)c1cc(S(=O)(=O)N2CCOCC2)ccc1F,-9,i,i,i,·,i
O=C(COC(=O)CCc1c[nH]c2ccccc12)NCc1ccccc1,-3,i,i,i,-0.18,i
CCOC(=O)C1=C(C)N=c2s/c(=C/c3cccc([N+](=O)[O-])c3O)c(=O)n2C1c1cc(OC)c(OC)c(OC)c1 (stereo not given),-16,8*,i,i,·,i
COc1cc(-c2nc3c4ccccc4nc(=S)n3[nH]2)cc(OC)c1OC,-8,i,i,i,·,i
COc1ccc(/C=N/n2c(-c3ccccc3)n[nH]c2=S)cc1,-1,i,i,i,·,i
O=C(O)CCn1c(CO)nc2ccccc21,-8,i,i,i,0.15,i
O=C(NCCc1ccccc1C(F)(F)F)C1CCC(=O)N(CCCN2CCCC2=O)C1 (stereo not given),-2,i,i,i,·,i
COc1ccc(/C=C/C(=O)Nc2ccc(C)c(S(=O)(=O)N3CCOCC3)c2)cc1,·,·,i,·,·,·
CCOc1ccccc1N1CCN(C(=O)c2cn(CC3CCCCC3)nn2)CC1,-7,i,i,i,·,i
Cc1nn(C(C)C(=O)N/N=C/c2ccc(N(C)C)cc2)c(C)c1[N+](=O)[O-] (stereo not given),0,i,i,i,-0.34,-7.9*
Cc1nc2ccccc2c2oc(C(=O)NCC3COc4ccccc4O3)cc12 (stereo not given),-17,i,-10*,i,-3.2,i
CCCCNC(=O)c1ccc(NC(=O)C2CCCO2)cc1 (stereo not given),40*,i,i,i,0.34,i
CC(C)Nc1ccc(Nc2ccnc3cc4ccccc4cc23)cc1,-33,9*,i,i,-0.56,i
Cc1csc(=O)n1CCC(=O)OCC(=O)NNC(=O)c1ccc(Cl)cc1,·,·,i,·,·,·
